Results as given in ChEMBL document CHEMBL4400565, “Discovery of Irreversible p97 Inhibitors” (J Med Chem, 2019).
Active and inactive are the calls of the source. No cut-off for these calls is given here. Where a SMILES comes first, the peptide text is derived from it. [ ]: non-standard residue; d: D form. The star is where a group is joined. Nva = CCC[C@H](N)C(=O)O; Cbz = O=C(OCc1ccccc1)*

Legend:
MIA PaCa-2 = experiment: Antiproliferative activity against human MIAPaCa2 cells; format: functional, cell-based
[1] = target: T1, Transitional endoplasmic reticulum ATPase (Homo sapiens, UniProt P55072); experiment: Inhibition of His-tagged p97 (unknown origin) in presence of ATP and PNP by UV-transparent microplate assay; details: read-out: Ki(app)
Target sequence in this assay (P55072 whole entry): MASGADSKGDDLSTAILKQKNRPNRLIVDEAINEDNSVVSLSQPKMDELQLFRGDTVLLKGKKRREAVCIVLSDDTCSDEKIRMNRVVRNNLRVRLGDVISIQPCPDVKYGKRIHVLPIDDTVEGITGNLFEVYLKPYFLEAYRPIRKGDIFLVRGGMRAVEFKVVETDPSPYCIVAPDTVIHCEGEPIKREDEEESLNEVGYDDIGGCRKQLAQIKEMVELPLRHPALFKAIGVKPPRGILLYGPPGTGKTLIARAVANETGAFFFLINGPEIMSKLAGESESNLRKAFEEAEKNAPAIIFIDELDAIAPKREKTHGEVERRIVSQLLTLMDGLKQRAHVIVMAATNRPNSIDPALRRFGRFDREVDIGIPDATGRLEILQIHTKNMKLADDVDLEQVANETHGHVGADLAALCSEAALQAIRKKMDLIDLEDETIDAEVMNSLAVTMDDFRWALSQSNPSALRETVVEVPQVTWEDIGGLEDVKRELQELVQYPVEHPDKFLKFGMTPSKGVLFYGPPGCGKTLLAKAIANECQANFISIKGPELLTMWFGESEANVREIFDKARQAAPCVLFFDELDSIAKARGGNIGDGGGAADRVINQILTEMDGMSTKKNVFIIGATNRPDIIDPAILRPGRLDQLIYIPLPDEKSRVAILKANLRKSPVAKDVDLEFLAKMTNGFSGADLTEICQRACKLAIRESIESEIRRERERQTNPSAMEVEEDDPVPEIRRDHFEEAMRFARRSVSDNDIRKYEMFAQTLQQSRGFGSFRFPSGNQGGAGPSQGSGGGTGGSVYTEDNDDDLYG

[2] = target: T1, Transitional endoplasmic reticulum ATPase; experiment: Inhibition of p97 ATPase activity in human HEK293T cells based Ubv-GFP cells assessed as increase Ub-v-GFP accumulation at 2 uM after 4 hrs by Western blot analysis; format: cell-based
Summary of the method: (§1)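 Ub-v-GFP reporter cells (HEK293T-based, 3 × 10⁵) seeded on poly-D-lysine-coated wells and grown overnight. Inhibitor added at 2 μM and kept 4 h at 37 °C (scheme A), or removed after 1 h, cells washed once with PBS, then 3 h in drug-free medium (scheme B). Whole-cell Laemmli extracts immunoblotted for Ub-v-GFP, with anti-p97 as loading control.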
Target sequence in this assay (P55072 2-806 limits assumed): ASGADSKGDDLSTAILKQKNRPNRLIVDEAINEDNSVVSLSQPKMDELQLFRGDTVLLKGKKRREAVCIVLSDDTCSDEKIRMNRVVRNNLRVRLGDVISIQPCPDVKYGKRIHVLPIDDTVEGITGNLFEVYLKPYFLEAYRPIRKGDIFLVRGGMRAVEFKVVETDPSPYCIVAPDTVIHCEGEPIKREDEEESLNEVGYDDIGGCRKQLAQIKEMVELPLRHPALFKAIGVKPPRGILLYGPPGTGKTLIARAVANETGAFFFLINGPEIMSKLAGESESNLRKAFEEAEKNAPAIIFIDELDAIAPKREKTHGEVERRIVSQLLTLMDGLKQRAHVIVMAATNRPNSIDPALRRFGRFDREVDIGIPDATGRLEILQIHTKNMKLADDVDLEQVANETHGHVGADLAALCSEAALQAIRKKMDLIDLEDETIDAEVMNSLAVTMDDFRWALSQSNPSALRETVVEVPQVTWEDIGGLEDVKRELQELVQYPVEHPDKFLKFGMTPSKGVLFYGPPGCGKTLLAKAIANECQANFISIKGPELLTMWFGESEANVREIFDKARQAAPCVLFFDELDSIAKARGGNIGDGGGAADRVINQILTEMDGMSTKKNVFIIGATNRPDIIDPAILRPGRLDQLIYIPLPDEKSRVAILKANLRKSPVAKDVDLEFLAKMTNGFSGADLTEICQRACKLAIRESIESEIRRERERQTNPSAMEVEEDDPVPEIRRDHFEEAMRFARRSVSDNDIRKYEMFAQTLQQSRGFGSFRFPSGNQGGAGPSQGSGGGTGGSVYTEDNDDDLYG

[3] = target: T1, Transitional endoplasmic reticulum ATPase; experiment: Irreversible inhibition of p97 ATPase activity in human HEK293T cells based Ubv-GFP cells assessed as increase Ub-v-GFP accumulation at 2 uM incubated for 4 hrs by Western blot analysis; format: cell-based; summary of the method: as §1
Target sequence in this assay (P55072 2-806 limits assumed): as above

Proteasome [4] = experiment: Inhibition of proteasome in human HEK293T cells based Ubv-GFP cells assessed as increase Ub-v-GFP accumulation at 20 uM after 4 hrs by Western blot analysis
Proteasome [5] = experiment: Inhibition of proteasome in human HEK293T cells stably expressing YFP delSS TCRalpha assessed as reduction in deltaSS TCRalpha-YFP degradation at 10 uM MG132 incubated overnight by Western blot analysis
Proteasome [6] = experiment: Irreversible inhibition of proteasome in human A373 cells co-expressing US11 and HA-tagged MCH class 1 heavy chain H2A assessed as MHC class 1 heavy chain degradation at 20 uM incubated for 1 hr followed by further incubation in drug-free medium in presence of cycloheximide by Western blot analysis
Proteasome [7] = experiment: Inhibition of proteasome in human HEK293T cells stably expressing YFP delSS TCRalpha assessed as reduction in deltaSS TCRalpha-YFP degradation at 2 uM MG132 incubated overnight by Western blot analysis
[8] = target: T1, Transitional endoplasmic reticulum ATPase; experiment: Inhibition of p97 in human A373 cells co-expressing US11 and HA-tagged MCH class 1 heavy chain H2A assessed as MHC class 1 heavy chain accumulation at 2 uM after 1 hr by Western blot analysis; format: cell-based
Target sequence in this assay (P55072 2-806 limits assumed): as above

[9] = target: T1, Transitional endoplasmic reticulum ATPase; experiment: Reversible inhibition of p97 in human A373 cells co-expressing US11 and HA-tagged MCH class 1 heavy chain H2A assessed as half life for MHC class 1 heavy chain degradation at 2 uM incubated for 1 hr followed by further incubation in drug-free medium in presence of cycloheximide by Western blot analysis; format: cell-based
Summary of the method: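 They were then moved to inhibitor-free medium containing cycloheximide (50 μg/mL) and sampled at set time points. Lysates were immunoblotted for heavy chain turnover.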
Target sequence in this assay (P55072 2-806 limits assumed): as above

[10] = GSH reactivity in PBS buffer assessed as half life at 1 uM after presence of GSH by LC-MS/MS analysis; format: physicochemical; details: PBS buffer with GSH
Summary of the method: (§2)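 Compound at 1 μM incubated at 37 °C with 5 mM GSH plus a stable internal standard in 0.1 M potassium phosphate, pH 7.4, 10% acetonitrile. Reaction started by GSH addition. GSH conjugate formation checked at the end of incubation.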

[11] = GSH reactivity in PBS buffer assessed as GSH adduct formation at 1 uM after presence of GSH by LC-MS/MS analysis; format: physicochemical; summary of the method: as §2
[12] = tested on: Transitional endoplasmic reticulum ATPase (Homo sapiens), P55072 [UNDEFINED MUTATION]; experiment: Reversible inhibition of His-tagged p97 C552A mutant (unknown origin) using PNP as substrate assessed as activity recovered at 3200 nM after 2 hrs by dialysis relative to control; parameters: scale not given: the % may be the effect or the level left
Sequence of Transitional endoplasmic reticulum ATPase (Homo sapiens), P55072 [UNDEFINED MUTATION] (P55072 whole entry, looked up, stated change not applied): as the sequence (P55072 whole entry) above

[13] = target: T1, Transitional endoplasmic reticulum ATPase; experiment: Reversible inhibition of His-tagged p97 (unknown origin) using PNP as substrate assessed as activity recovered at 3200 nM after 2 hrs by dialysis relative to control; parameters: scale not given: the % may be the effect or the level left
Target sequence in this assay (P55072 2-806 limits assumed): as the sequence (P55072 2-806 limits assumed) above

Proteasome [14] = experiment: Irreversible inhibition of proteasome in human HEK293T cells based Ubv-GFP cells assessed as increase Ub-v-GFP accumulation at 20 uM after 4 hrs by Western blot analysis
Summary of the method: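 Ub-v-GFP reporter cells (HEK293T-based, stably expressing this short-lived proteasome substrate) seeded at 3 × 10⁵ per well on poly-D-lysine, grown overnight, then exposed to MG132 for 4 h at 37 °C. Whole-cell extracts in Laemmli buffer were run on SDS-PAGE and immunoblotted for Ub-v-GFP, with anti-p97 as loading control.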

Proteasome [15] = experiment: Irreversible inhibition of proteasome in human HEK293T cells based Ubv-GFP cells assessed as increase Ub-v-GFP accumulation at 20 uM incubated for 1 hr followed by culturing in drug-free medium for additional 3 hrs by Western blot analysis
[16] = target: T1, Transitional endoplasmic reticulum ATPase; experiment: Irreversible inhibition of His-tagged p97 (unknown origin) using PNP as substrate assessed as activity recovered at 780 nM after 2 hrs by dialysis relative to control; parameters: scale not given: the % may be the effect or the level left
Target sequence in this assay (P55072 2-806 limits assumed): as above

[17] = target: T1, Transitional endoplasmic reticulum ATPase; experiment: Irreversible inhibition of p97 in human A373 cells co-expressing US11 and HA-tagged MCH class 1 heavy chain H2A assessed as MHC class 1 heavy chain degradation at 2 uM incubated for 1 hr followed by further incubation in drug-free medium in presence of cycloheximide by Western blot analysis
Homo sapiens = organism: Homo sapiens; experiment: Irreversible inhibition of His-tagged p97 delta N mutant (unknown origin) using PNP as substrate assessed as activity recovered at 780 nM after 2 hrs by dialysis relative to control; parameters: scale not given: the % may be the effect or the level left
[18] = target: T1, Transitional endoplasmic reticulum ATPase; experiment: Irreversible inhibition of p97 ATPase activity in human HEK293T cells based Ubv-GFP cells assessed as increase Ub-v-GFP accumulation at 2 uM incubated for 1 hr followed by culturing in drug-free medium for additional 3 hrs by Western blot analysis; format: cell-based; summary of the method: as §1
[19] = target: T1, Transitional endoplasmic reticulum ATPase; experiment: Noncompetitive inhibition of p97 (unknown origin) using increasing concentration of ATP preincubated for 10 mins followed by ATP addition and measured after 2 hrs by UV-based two-step endpoint assay
[20] = tested on: Transitional endoplasmic reticulum ATPase (Homo sapiens), P55072 [UNDEFINED MUTATION]; experiment: Irreversible inhibition of His-tagged p97 C552A mutant (unknown origin) using PNP as substrate assessed as activity recovered at 780 nM after 2 hrs by dialysis relative to control; parameters: scale not given: the % may be the effect or the level left

Row | EC50 (MIA PaCa-2) [nM] | Ki [1] [nM] | inhibition [2] | Structure (SMILES) | other results
1 | 1410 | 24.5 | Active | C#CCCNC(=O)c1cccc2c1cc(C)n2-c1nc2c(c(NCc3ccccc3)n1)CCCC2 | 
2 | 1080 | 18.6 | Active | C#CCNC(=O)c1cccc2c1cc(C)n2-c1nc2c(c(NCc3ccccc3)n1)COCC2 | inhibition [3]: Active
3 | 608 | 40.8 |  | CCCNC(=O)c1cccc2c1cc(C)n2-c1nc2c(c(NCc3ccccc3)n1)CCCC2 | 
4 | 470 | 30.6 | Active | C#CCNC(=O)c1cccc2c1cc(C)n2-c1nc2c(c(NCc3ccccc3)n1)CCCC2 | inhibition [3]: Active
5 | 128 | 28.6 | Active | Cc1cc2c(C(N)=O)cccc2n1-c1nc2c(c(NCc3ccccc3)n1)CCCC2 | 
6 | 468 | 28.1 | Active | Cc1cc2c(C(=O)NCC#N)cccc2n1-c1nc2c(c(NCc3ccccc3)n1)CCCC2 | 
7 | 517 | 24.1 | Active | Cc1cc2c(C(=O)NCCC#N)cccc2n1-c1nc2c(c(NCc3ccccc3)n1)CCCC2 | 
8 | 723 | 37.3 | Active | CC#CCNC(=O)c1cccc2c1cc(C)n2-c1nc2c(c(NCc3ccccc3)n1)CCCC2 | inhibition [3]: Active; half-life at 1 µM [10]: > 24 h; Activity [11]: Not Active

Further lines, the compound ahead of its results:

Row | Structure (SMILES) | EC50 (MIA PaCa-2) [nM] | Ki [1] [nM] | inhibition [2] | other results
9 | CCCC#CC(=O)Nc1cccc2c1cc(C)n2-c1nc2c(c(NCc3ccccc3)n1)CCCC2 | 1570 | 26.9 | Active | 
10 | C=CC(=O)Nc1cccc2c1cc(C)n2-c1nc2c(c(NCc3ccccc3)n1)COCC2 | 880 | 26.6 |  | 
11 | C#CC(=O)Nc1cccc2c1cc(C)n2-c1nc2c(c(NCc3ccccc3)n1)CCCC2 | 131 | 37.9 |  | 
12 | CC(C)C[C@@H](C=O)NC(=O)[C@H](CC(C)C)NC(=O)[C@H](CC(C)C)NC(=O)OCc1ccccc1 (Cbz-Leu-Leu-Leu-aldehyde) |  |  |  | inhibition (Proteasome [4]): Active; inhibition (Proteasome [5]): Active; inhibition (Proteasome [6]): Active
13 | C#CC(=O)Nc1cccc2c1cc(C)n2-c1nc2c(c(NCc3ccccc3)n1)COCC2 | 78.7 | 32.8 |  | 
14 | Cc1cc(OCc2nnc(SC3CCCC3)n2-c2cccnc2)ccc1-c1ccc(S(C)(=O)=O)cc1 |  |  |  | inhibition (Proteasome [7]): inactive; inhibition [8]: Active; T1/2 [9]: < 1 h
15 | CCC#CC(=O)Nc1cccc2c1cc(C)n2-c1nc2c(c(NCc3ccccc3)n1)CCCC2 | 463 | 43 | Active | 
16 | CC#CCNC(=O)c1cccc2c1cc(C)n2-c1nc2c(c(NCc3ccccc3)n1)COCC2 | 524 | 42.4 | Active | inhibition [3]: Active; half-life at 1 µM [10]: > 24 h; Activity [11]: Not Active
17 | COc1cccc2c(NCc3ccccc3)nc(-n3c(N)nc4ccccc43)nc12 |  |  |  | Activity [12]: 100%; Activity [13]: 82%
18 | CCC[C@@H](C=O)NC(=O)[C@H](CC(C)C)NC(=O)[C@H](CC(C)C)NC(=O)OCc1ccccc1 (Cbz-Leu-Leu-[Nva]-aldehyde) |  |  |  | inhibition (Proteasome [14]): Active; inhibition (Proteasome [15]): Active
19 | CC#CC(=O)Nc1cccc2c1cc(C)n2-c1nc2c(c(NCc3ccccc3)n1)COCC2 | 600 | 32.3 |  | 
20 | CC#CC(=O)Nc1cccc2c1cc(C)n2-c1nc2c(c(NCc3ccccc3)n1)CCCC2 | 436 | 33.2 | Active | Activity [16]: 3%; inhibition [3]: Active; inhibition (Proteasome [7]): inactive; inhibition [17]: Active; Activity (Homo sapiens): 0%; inhibition [8]: Active; inhibition [18]: Active; inhibition [19]: Active; Activity [20]: 6%
21 | CCC(=O)Nc1cccc2c1cc(C)n2-c1nc2c(c(NCc3ccccc3)n1)CCCC2 | 1010 | 20.8 | Active | 
